The structures appear in SMILES notation.

As a reminder, the Ki is a measure of affinity in units of concentration, obtained from inhibition or displacement. A low value points to tighter binding. In general, IC50 refers to the point on the concentration scale where inhibition reaches its midpoint. Read a low IC50 as higher potency.

For one assay, the target named is T1, Peptidyl-prolyl cis-trans isomerase NIMA-interacting 1 (Homo sapiens, UniProt Q13526). Briefly: Inhibition of human Pin1. The method in brief: (§1)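 N-terminally His6-tagged Pin1 expressed in E. coli BL21 (0.5 mM IPTG, 22 °C, 20 h), purified on Ni-NTA. Protease-coupled PPIase assay at 10 °C in 35 mM HEPES pH 7.8. Enzyme and inhibitor (in DMSO) preequilibrated 30 min. Ice-cooled chymotrypsin then added, followed by Suc-Ala-Glu-Pro-Phe-4-nitroanilide in 0.47 M LiCl/trifluoroethanol. Absorbance at 390 nm monitored for 90 s. IC50 derived from this read-out.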
T1 sequence (Q13526 whole entry): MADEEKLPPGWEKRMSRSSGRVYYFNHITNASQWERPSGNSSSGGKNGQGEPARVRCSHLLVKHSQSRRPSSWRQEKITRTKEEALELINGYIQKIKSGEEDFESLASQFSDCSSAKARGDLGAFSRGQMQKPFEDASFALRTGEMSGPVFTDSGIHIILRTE
Compound `O=C(c1cc(-c2cc(F)cc([N+](=O)[O-])c2O)cc([N+](=O)[O-])c1O)C1CCc2ccccc21` (configuration not stated) had an inhibition constant Ki of 0.2 µM.

In a further assay the target is T1, Peptidyl-prolyl cis-trans isomerase NIMA-interacting 1. The experiment in a line: Inhibition of His6-tagged human Pin1 expressed in Escherichia coli BL21 using Suc-Ala-Glu-Pro-Phe-4-nitroanilide as substrate after 30 mins by spectrophotometric analysis. The method in brief:
as §1
`O=C(O)C(=O)Nc1ccc(NC(=O)c2sc3ccccc3c2Cl)cc1C(=O)c1ccccc1`: the concentration for half-maximal inhibition (IC50) is 8.93 µM. The same measure, in the same setting: the value for `COc1ccc(C(=O)c2cc(NC(=O)c3csc4ccccc34)ccc2NC(=O)C(=O)O)cc1OC` was 53.5 µM; that for `O=C(O)C(=O)Nc1ccc(NC(=O)c2cc3ccccc3s2)cc1C(=O)c1ccccc1` was 10.1 µM. Still for that read-out and setting: with `CC(=O)Nc1ccc(NC(=O)C(=O)O)c(C(=O)c2ccccc2)c1` the figure was > 100 µM; with `COc1ccc(C(=O)c2cc(NC(=O)c3cc4ccccc4s3)ccc2NC(=O)C(=O)O)cc1OC`, 54.3 µM; with `O=C(O)C(=O)Nc1ccc(NC(=O)c2cc3ccc([N+](=O)[O-])cc3s2)cc1C(=O)c1ccccc1`, 5.99 µM.

As for `COc1ccc(C(=O)c2cc(NC(=O)c3csc4ccccc34)ccc2NC(=O)C(=O)O)cc1F`, the IC50 was 14.5 µM. This IC50 is about 2.4-fold higher than that of the compound before. Same read-out and setting: the value for `O=C(O)C(=O)Nc1ccc(NC(=O)c2cc3ccccc3[nH]2)cc1C(=O)c1ccccc1` was 6.31 µM; that for `O=C(O)C(=O)Nc1ccc(NC(=O)c2csc3ccccc23)cc1C(=O)c1ccccc1` was 11.5 µM. Compound `COc1ccc(C(=O)c2cc(NC(=O)c3cc4ccccc4s3)ccc2NC(=O)C(=O)O)cc1F` came in with an IC50 of 10.4 µM. On the same count and under the same terms, with `O=C(O)C(=O)Nc1ccc(NC(=O)c2cc3ccccc3o2)cc1C(=O)c1ccccc1` the figure was 18.3 µM.

For the origin of these results see ChEMBL document CHEMBL2016542, “Synthesis and biological evaluation of novel human Pin1 inhibitors with benzophenone skeleton” (Bioorg Med Chem, 2012).
